# Compounds with a hit are over-represented: about 2.6% of the library has one in this group of screens.
# MEKK2wt PB1 HTS: raises or lowers MEK5 binding to wildtype human MEKK2 PB1 domain; binding response (% of control), % at 10 µM; 1.1% of 290,000 active; Q9Y2U5; AID 1531; bead flow cytometry, Alexa488-MEK5 binding to MEKK2 WT; actives lie on both sides; in the data active = binding response below about 67% or above about 130%
# Hep lipid drop: hepatic lipid droplet formation modulation | AML12 mouse hepatocytes, oleate lipid droplets, BODIPY imaging | 0.4% of 240,000 active | inhibition, % at 6.5 µM;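 active = lipid droplet intensity inhibited by at least 50%, with more than 500 cells counted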
#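 Assay system: AML12 mouse liver cells | Compound dosing: One dose, 6.5 µM compound | Read-out basis: Droplet intensity reduction, % inhibition | Measured by: Fluorescence imaging, 20x objective, two fields per well | Schedule: Overnight treatment with compound plus oleate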
# MEKK3 PB1 HTS: modulators (inhibitors or enhancers) of MEK5 binding to human MEKK3 PB1 domain. binding response (% of control), % at 10 µM. bead-based flow cytometry, Alexa488-MEK5 binding to MEKK3; actives lie on both sides; 0 = blocked by unlabeled MEK5, 100 = vehicle. Q99759. 1.4% of 290,000 active;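 active = binding response more than 3 SD above or below the average of its plate-row segment, actives on both sides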;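 also: Alexa488 bead fluorescence after subtracting the streptavidin-only scavenger bead signal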
# Target sequence (Q99759 whole entry, looked up, the tested form may be a part): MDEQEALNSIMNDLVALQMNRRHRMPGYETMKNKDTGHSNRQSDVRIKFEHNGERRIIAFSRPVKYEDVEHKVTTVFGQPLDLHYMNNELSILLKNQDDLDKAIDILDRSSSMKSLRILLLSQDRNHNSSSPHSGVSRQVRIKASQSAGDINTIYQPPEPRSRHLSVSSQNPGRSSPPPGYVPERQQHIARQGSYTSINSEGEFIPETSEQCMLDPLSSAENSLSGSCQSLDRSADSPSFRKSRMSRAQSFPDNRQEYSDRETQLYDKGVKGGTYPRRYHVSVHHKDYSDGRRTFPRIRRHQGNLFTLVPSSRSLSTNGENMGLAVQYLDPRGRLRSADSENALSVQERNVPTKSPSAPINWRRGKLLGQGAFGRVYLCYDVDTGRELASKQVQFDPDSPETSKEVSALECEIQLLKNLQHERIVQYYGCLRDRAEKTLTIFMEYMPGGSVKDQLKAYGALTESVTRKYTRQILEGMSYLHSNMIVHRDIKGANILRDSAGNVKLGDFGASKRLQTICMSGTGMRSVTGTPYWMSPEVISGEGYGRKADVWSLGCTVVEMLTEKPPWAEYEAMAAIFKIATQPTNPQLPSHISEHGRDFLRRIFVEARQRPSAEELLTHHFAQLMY
# MEKK2mut PB1 HTS: signal of MEK5 binding to mutant human MEKK2 PB1 domain | 0.35% of 290,000 active | bead flow cytometry, Alexa488-MEK5 binding to MEKK2 mutant | AID 1530 | percent response, % at 10 µM; in the data active = percent response above about 24%, passing the limit was not always enough
# MEKK2wt confirm: raises or lowers MEK5 binding to wildtype human MEKK2, retest | shares compounds with MEKK3 PB1 HTS | bead flow cytometry, Alexa488-MEK5 binding to MEKK2 WT; actives lie on both sides | binding response (% of control), % at 10 µM | 2.4% of 5,900 active; in the data active = binding response below about 16% or above about 210%; inactive = in between
# MEKK2mut-MEK5: signal of MEK5 binding to mutant human MEKK2, retest | shares compounds with MEKK3 PB1 HTS | bead flow cytometry, Alexa488-MEK5 binding to MEKK2 mutant | percent response, % at 10 µM | 2% of 5,900 active; in the data active = percent response mostly above about 71%, no sharp cut-off; inactive = mostly below about 38%;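 also: higher means compound restores mutant binding toward wildtype level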
# MEKK3 confirm: confirmation of inhibitors of MEK5 binding to human MEKK3. binding response (% of control), % at 10 µM. 1.8% of 5,900 active. bead flow cytometry, Alexa488-MEK5 binding to MEKK3; hits give low values. shares compounds with MEKK3 PB1 HTS. AID 1894;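 active = binding response below 72% of control, or above a set upper limit, though filed actives all read lower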;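 also: lower values mean stronger disruption of MEK5 binding to MEKK3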
# Numbers stand for hits; i = inactive; nt = no result given; ! = not confirmed by another sample; [ ] = dose if it differs, or a comment.
SMILES,MEKK2wt PB1 HTS,Hep lipid drop,MEKK3 PB1 HTS,MEKK2mut PB1 HTS,MEKK2wt confirm,MEKK2mut-MEK5,MEKK3 confirm
Cc1ccc2oc(=O)n(CC(=O)OCCC(C)C)c2c1,i,i,74[inhibitor],i,i,i,i
Nc1ccc(C(=O)Nc2cccc(N)c2)cc1,i,i,i,i,nt,nt,nt
C=CCN(C(=O)CNC(=O)c1ccco1)C(C(=O)NC1CCCC1)c1ccc(OC)cc1 (configuration not stated),i,i,i,i,nt,nt,nt
CC(=O)Nc1ccc(OCC(O)Cn2c3ccccc3c3ccccc32)cc1 (configuration not stated),i,i,176.0,i,-6.0[inhibitor],i,i
CCc1ccc(C(C(=O)NCCOC)N(C(=O)Cn2nnc3ccccc32)c2cccnc2)cc1 (configuration not stated),2.0[inhibitor],i,2.0[inhibitor],i,i,i,i
CC1(C)Cc2c(ccc3ccccc23)-c2nnc(-c3cccnc3)n21,-8.0[inhibitor],nt,0.0[inhibitor],i,i,i,i
O=C(CCSCc1cccc(Cl)c1)NCCC1=CCCCC1,i,i,i,i,nt,nt,nt
O=Cc1cnc(N2CCN(c3ccccc3)CC2)s1,i,i,i,i,nt,nt,nt
O=C(NCCC1=CCCCC1)C(=O)NCc1ccccc1,i,i,i,i,nt,nt,nt
CSc1nc(NCCCN(C)C)c2c3c(sc2n1)CN(C)CC3,138,i,i,30,i,i,i
CN(C)CCCN(CCCNC(=O)/C=N/O)Cc1ccccc1,179,i,i,80,i,i,i
COc1ccc(CCNC(=O)CSc2ccc3ccccc3c2)cc1OC,i,i,i,i,nt,nt,nt
CCOc1ccc(-c2cnc(N)n2C)cc1,i,i,i,i,nt,nt,nt
CC(=O)c1ccccc1C(=O)N1CCCC(N2CCN(Cc3ccc4c(c3)OCO4)CC2)C1 (configuration not stated),i,i,i,i,nt,nt,nt
CCOc1ccccc1N1CCN(C(=O)c2cc3cc(OC)ccc3[nH]2)CC1,i,nt,i,i,nt,nt,nt
O=C(Cn1cnc([N+](=O)[O-])n1)N/N=C/c1ccccc1O,i,nt,i,i,nt,nt,nt
CCN1CCN(Cc2ccc(NC(=O)c3ccc(C)c(NC(=O)c4c[nH]c5cc(C(F)(F)F)ccc5c4=O)c3)cc2C(F)(F)F)CC1,199,i,i,83,224,131,i
COc1ccc(-c2nnc(SCc3nnc(-c4cccs4)o3)n2CC2CCCO2)cc1 (configuration not stated),i,i,49.0[inhibitor],i,i,i,i
C#CCOCCOCCOCCNc1nc(N2CCOCC2)nc(N2CCN(C(=O)[C@H](C)n3cc(CCCN=C(N)N)nn3)CC2)n1,2.0[inhibitor],i,1.0[inhibitor],i,i,i,i
Cc1nc2ccc(NC(=O)c3cnc(Cl)c(Cl)c3)cc2s1,i,i,i,i,nt,nt,nt
CC(C)NC(=O)C1CCN(C(=O)N(C)C)CC1,-3.0[inhibitor],i,1.0[inhibitor],i,i,i,i
CNc1ccc(Br)cc(C(=O)/C=C/c2ccc3c(c2)OCO3)c1=O,66.0[inhibitor],nt,i,i,i,i,i
COc1ccc(-c2[nH]ncc2CNC(C)c2cn(C)nc2C)c(F)c1 (configuration not stated),i,i,i,i,nt,nt,nt
COc1cc(NC(=O)c2ccccc2)c(OC)cc1Cl,i,i,i,i,nt,nt,nt
Cc1c(-c2ccccc2)oc2c(C(=O)OCC(=O)Nc3ccc(C(N)=O)cc3)cccc2c1=O,i,i,i,i,nt,nt,nt
SMILES,MEKK2wt PB1 HTS,Hep lipid drop,MEKK3 PB1 HTS,MEKK2mut PB1 HTS,MEKK2wt confirm,MEKK2mut-MEK5,MEKK3 confirm
COc1ccccc1NS(=O)(=O)c1cc([N+](=O)[O-])ccc1N/N=C/c1sc(N2CCOCC2)nc1-c1ccccc1,i,i,i,205,i,i,i
COc1ccc(C(=O)Nc2cc(C)nn2-c2ccc(F)cc2)cc1,i,i,i,i,nt,nt,nt
CCc1ccc(OCC(=O)NC(=S)Nc2ccc(F)cc2)c(Br)c1,i,nt,53.0[inhibitor],i,i,i,i
Cc1ccc(Nc2nc(NCC3CCCO3)nc(N)c2[N+](=O)[O-])cc1 (configuration not stated),i,i,i,i,nt,nt,nt
CCN1N=C(C)C=C(c2ccccc2)n2c1nc1ccccc12,i,i,i,i,nt,nt,nt
Cc1ccc2c(c1)N(C(=O)CCC(=O)NCCCN1CCC(Cc3ccccc3)CC1)CCO2,142,i,i,25,i,i,i
CCCc1cc(=O)[nH]c(SCC(=O)Nc2nc(-c3ccccc3)cs2)n1,i,i,i,i,nt,nt,nt
COC(=O)c1ccc(/C=C(\C#N)c2ccccn2)cc1,1.0[inhibitor],i,2.0[inhibitor],i,i,i,i
O=C(Nc1ccccc1F)N1CCC(NC(=O)C23CC4CC(CC(C4)C2)C3)CC1,i,i,i,i,nt,nt,nt
O=C1CC(N2CCOCC2)C(=O)N1CCN1C(=O)CC(N2CCOCC2)C1=O (configuration not stated),2.0[inhibitor],nt,2.0[inhibitor],i,i,i,i
CCOC(=O)Cc1csc(NC(=O)Cc2ccc([N+](=O)[O-])cc2)n1,i,i,132.0,i,i,i,i
N#Cc1cnn2c3c(cnc12)C(=O)N1CCc2ccccc2C1C3 (configuration not stated),i,i,i,i,nt,nt,nt
CCOc1ccc(S(=O)(=O)N2CCCC(C(=O)N3CCN(c4ccccc4)CC3)C2)cc1 (configuration not stated),i,i,i,i,nt,nt,nt
Cc1ccc2c(c1)c1c(n2CC(O)CN2CCCCCC2)CCCC1 (configuration not stated),i,i,i,i,nt,nt,nt
COc1ccc(C(=O)N/N=C/c2sc(N3CCOCC3)nc2-c2ccccc2)cc1OC,i,i,i,i,nt,nt,nt
Cc1ccccc1OCC(=O)N/N=C/c1cccc(Oc2ccc([N+](=O)[O-])cc2[N+](=O)[O-])c1,i,i,132,i,i,i,i
COc1ccc(CC(=O)NCC2CCCN(Cc3cc(OC)cc(OC)c3)C2)cc1 (configuration not stated),i,i,i,i,nt,nt,nt
COc1cccc(N2CC(C(=O)Nc3nnc(SCCN4CCOCC4)s3)CC2=O)c1 (configuration not stated),i,i,i,i,nt,nt,nt
O=C(c1ccco1)N1CCN(CC(O)COc2ccc(Br)cc2)CC1 (configuration not stated),i,i,i,i,nt,nt,nt
COc1cc(OC)c2c(-c3ccccc3)cc(=O)oc2c1C(CC(=O)N1CCOCC1)c1ccc2c(c1)OCO2 (configuration not stated),144,i,i,i,i,i,i
O=C(O)c1ccc(N2C(=O)Nc3ccccc3N2O)cc1,i,i,i,i,nt,nt,nt
